The source of these data is ChEMBL document CHEMBL3627646, “Synthesis and biological activity of amino acid derivatives of avarone and its model compound” (Bioorg Med Chem, 2015).

Converted amounts (≈) assume the structure as drawn.

For the first series, the system named is Bacillus subtilis. As to the kind of experiment: Antibacterial activity against Bacillus subtilis ATCC 6633 after 24 hrs by microbroth double dilution method. The class given is functional. Particulars: ATCC 6633, 24 h. An outline of the steps: (§1)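 Microbroth double dilution in Mueller Hinton broth; compound stock 10 mg/mL in DMSO serially halved across rows. Wells inoculated with 10 μL culture at 10^6 cells/mL, incubated 37 °C for 24 h. Amikacin row as positive control, DMSO row as negative control. MIC taken as lowest concentration inhibiting bacterial growth.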
Background: In broth dilution the organism is exposed to a series of concentrations in liquid medium.
In general, MIC refers to the lowest concentration found to suppress growth. A high value points to a less susceptible organism. In turn, `C[C@H](NC1=CC(=O)C=C(C(C)(C)C)C1=O)C(=O)O` registered an MIC of 2490 µM (≈ 626 µg/mL).
Same read-out and setting: to `CC(C)C[C@H](NC1=CC(=O)C=C(C(C)(C)C)C1=O)C(=O)O` belongs 2130 µM (≈ 625 µg/mL).

The test system of another series is Micrococcus luteus. The series is described as follows: Antibacterial activity against Micrococcus luteus ATCC 4698 after 24 hrs by microbroth double dilution method. Conditions: ATCC 4698, 24 h. The class given is functional. An outline of the steps: as §1
Compound `C[C@H](NC1=CC(=O)C=C(C(C)(C)C)C1=O)C(=O)O` returned an MIC of 1250 µM (≈ 313 µg/mL).
On the same count and under the same terms, as for `CC(C)C[C@H](NC1=CC(=O)C=C(C(C)(C)C)C1=O)C(=O)O`, the figure is 266 µM (≈ 78 µg/mL).

Another series relates to HeLa. As to the kind of experiment: Cytotoxicity against human HeLa cells assessed as cell survival after 72 hrs by MTT assay.
Conditions: not given
Type of series: functional, cell-based. An outline of the steps:
(§2)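 Cells seeded (HeLa 2000, MDA-MB-453 3000, others 5000 per well), treated 24 h later (K562 after 2 h). Five double-diluted final concentrations, 200–12.5 μM, from 10 mM DMSO stocks, in RPMI-1640 with 10% FBS, pH 7.2, 72 h. MTT 4 h at 37 °C, SDS added, A570 read next day. Survival relative to medium control; IC50 from survival curves; triplicate; cisplatin positive control.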
On the technique in general: Tetrazolium assays rely on reduction of a dye to a coloured formazan, in cell work by metabolically active cells.
The IC50 is the concentration at which inhibition is half-maximal. Regarding `C[C@H](NC1=CC(=O)C=C(C(C)(C)C)C1=O)C(=O)O`, the IC50 was 89.1 µM.
Turning to `CC(C)C[C@H](NC1=CC(=O)C=C(C(C)(C)C)C1=O)C(=O)O`, the IC50 worked out at 57.2 µM.

The test system of a further series is Clostridium sporogenes. As to the kind of experiment: Antibacterial activity against Clostridium sporogenes ATCC 19404 after 24 hrs by microbroth double dilution method. The class given is functional. Particulars: ATCC 19404, 24 h. An outline of the steps:
as §1
In the case of `C[C@H](NC1=CC(=O)C=C(C(C)(C)C)C1=O)C(=O)O`, the minimum inhibitory concentration (MIC) was determined as 2490 µM (≈ 626 µg/mL).
`CC(C)C[C@H](NC1=CC(=O)C=C(C(C)(C)C)C1=O)C(=O)O`: the MIC turned out to be 2130 µM (≈ 625 µg/mL).

The test system of another series is Escherichia coli. As to the kind of experiment: Antibacterial activity against Escherichia coli ATCC 25922 after 24 hrs by microbroth double dilution method. The class given is functional. Particulars: ATCC 25922, 24 h. An outline of the steps: as §1
Regarding `C[C@H](NC1=CC(=O)C=C(C(C)(C)C)C1=O)C(=O)O`, the lowest concentration to inhibit growth (MIC) was 1250 µM (≈ 313 µg/mL).
Same read-out and setting: as for `CC(C)C[C@H](NC1=CC(=O)C=C(C(C)(C)C)C1=O)C(=O)O`, the figure is 266 µM (≈ 78 µg/mL).

A further series deals with Proteus hauseri. The series is described as follows: Antibacterial activity against Proteus hauseri ATCC 13315 after 24 hrs by microbroth double dilution method. Type of series: functional. Conditions: ATCC 13315, 24 h. An outline of the steps:
as §1
Take `C[C@H](NC1=CC(=O)C=C(C(C)(C)C)C1=O)C(=O)O`: the MIC was found to be 4980 µM (≈ 1250 µg/mL). This lies in the millimolar range.
`CC(C)C[C@H](NC1=CC(=O)C=C(C(C)(C)C)C1=O)C(=O)O`: the MIC was determined as 2130 µM (≈ 625 µg/mL).

The next series concerns Salmonella enterica. As to the kind of experiment: Antibacterial activity against Salmonella enterica ATCC 13076 after 24 hrs by microbroth double dilution method. The class given is functional. Particulars: ATCC 13076, 24 h. An outline of the steps: as §1
Compound `C[C@H](NC1=CC(=O)C=C(C(C)(C)C)C1=O)C(=O)O` had an MIC of 2490 µM (≈ 626 µg/mL).
In turn, `CC(C)C[C@H](NC1=CC(=O)C=C(C(C)(C)C)C1=O)C(=O)O` registered an MIC of 2130 µM (≈ 625 µg/mL).

The subject of a further series is MRC5. As to the kind of experiment: Cytotoxicity against human MRC5 cells assessed as cell survival after 72 hrs by MTT assay. Type of series: cell-based. Particulars: MRC5, 72 h. An outline of the steps:
as §2
In the case of `C[C@H](NC1=CC(=O)C=C(C(C)(C)C)C1=O)C(=O)O`, the IC50 is greater than 200 µM.
For the compound `CC(C)C[C@H](NC1=CC(=O)C=C(C(C)(C)C)C1=O)C(=O)O`, the IC50 is greater than 200 µM.

The subject of the next series is K562. As to the kind of experiment: Cytotoxicity against human K562 cells assessed as cell survival after 72 hrs by MTT assay. Type of series: functional, cell-based. Conditions: K562, 72 h. An outline of the steps: as §2
Turning to `C[C@H](NC1=CC(=O)C=C(C(C)(C)C)C1=O)C(=O)O`, the IC50 worked out at 77.6 µM.
With `CC(C)C[C@H](NC1=CC(=O)C=C(C(C)(C)C)C1=O)C(=O)O`, the IC50 came out at 76.5 µM.

For a further series, the system named is A549. As to the kind of experiment: Cytotoxicity against human A549 cells assessed as cell survival after 72 hrs by MTT assay. The class given is functional, cell-based. Conditions: A549, 72 h. An outline of the steps:
as §2
As for `C[C@H](NC1=CC(=O)C=C(C(C)(C)C)C1=O)C(=O)O`, the IC50 was greater than 200 µM.
For the compound `CC(C)C[C@H](NC1=CC(=O)C=C(C(C)(C)C)C1=O)C(=O)O`, the IC50 was found to be 97.9 µM.

The next series deals with Staphylococcus aureus. As to the kind of experiment: Antibacterial activity against Staphylococcus aureus ATCC 6538 after 24 hrs by microbroth double dilution method. The class given is functional. Particulars: ATCC 6538, 24 h. An outline of the steps:
as §1
Consider `C[C@H](NC1=CC(=O)C=C(C(C)(C)C)C1=O)C(=O)O`, for which inhibition of growth (MIC) required 1250 µM (≈ 313 µg/mL).
The compound `CC(C)C[C@H](NC1=CC(=O)C=C(C(C)(C)C)C1=O)C(=O)O` yielded an MIC of 266 µM (≈ 78 µg/mL).

Another series deals with Kocuria rhizophila. The series is described as follows: Antibacterial activity against Kocuria rhizophila ATCC 9341 after 24 hrs by microbroth double dilution method. Particulars: ATCC 9341, 24 h. Type of series: functional. An outline of the steps: as §1
Take `C[C@H](NC1=CC(=O)C=C(C(C)(C)C)C1=O)C(=O)O`: the MIC came out at 4980 µM (≈ 1250 µg/mL). This lies in the millimolar range.
On the same count and under the same terms, to `CC(C)C[C@H](NC1=CC(=O)C=C(C(C)(C)C)C1=O)C(=O)O` belongs 2130 µM (≈ 625 µg/mL).

The test system of a further series is Aspergillus brasiliensis. As to the kind of experiment: Antifungal activity against Aspergillus brasiliensis ATCC 16404 after 24 hrs by microbroth double dilution method. Type of series: functional. Conditions: ATCC 16404, 24 h.
In turn, `C[C@H](NC1=CC(=O)C=C(C(C)(C)C)C1=O)C(=O)O` registered an MIC of 1240 µM (≈ 312 µg/mL).
`CC(C)C[C@H](NC1=CC(=O)C=C(C(C)(C)C)C1=O)C(=O)O` showed an MIC of 1070 µM (≈ 313 µg/mL).

Another series deals with Micrococcus flavus. The series is described as follows: Antibacterial activity against Micrococcus flavus ATCC 10240 after 24 hrs by microbroth double dilution method. The class given is functional. Conditions: ATCC 10240, 24 h. An outline of the steps:
as §1
`C[C@H](NC1=CC(=O)C=C(C(C)(C)C)C1=O)C(=O)O` had an MIC of 2490 µM (≈ 626 µg/mL).
With `CC(C)C[C@H](NC1=CC(=O)C=C(C(C)(C)C)C1=O)C(=O)O`, the MIC stood at 2130 µM (≈ 625 µg/mL).

The next series concerns Saccharomyces cerevisiae. As to the kind of experiment: Antifungal activity against Saccharomyces cerevisiae ATCC 9763 after 24 hrs by microbroth double dilution method. The class given is functional. Particulars: ATCC 9763, 24 h.
As to `C[C@H](NC1=CC(=O)C=C(C(C)(C)C)C1=O)C(=O)O`, the lowest concentration to inhibit growth (MIC) was 626 µM (≈ 157 µg/mL).
Take `CC(C)C[C@H](NC1=CC(=O)C=C(C(C)(C)C)C1=O)C(=O)O`: the MIC turned out to be 133 µM (≈ 39 µg/mL).

The next series has as its system Pseudomonas aeruginosa. The series is described as follows: Antibacterial activity against Pseudomonas aeruginosa ATCC 9027 after 24 hrs by microbroth double dilution method. The class given is functional. Particulars: ATCC 9027, 24 h. An outline of the steps:
as §1
On to `C[C@H](NC1=CC(=O)C=C(C(C)(C)C)C1=O)C(=O)O`, for which inhibition of growth (MIC) required 2490 µM (≈ 626 µg/mL).
The compound `CC(C)C[C@H](NC1=CC(=O)C=C(C(C)(C)C)C1=O)C(=O)O` came in with an MIC of 4260 µM (≈ 1250 µg/mL).

Another series deals with Artemia salina. As to the kind of experiment: Cytotoxicity in Brine shrimp assessed as nauplii mortality after 24 hrs. Conditions: in vivo. Type of series: organism-based. An outline of the steps:
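Artemia salina eggs hatched in aerated tap water with dried yeast at 18–20 °C under illumination for 48 h, and freshly hatched nauplii were used. Compounds in DMSO (0.01–1 mg) were added to 950 µL artificial seawater containing 10–20 nauplii, with 5% final DMSO. After 24 h under illumination at room temperature, dead and surviving nauplii were counted and statistically analysed.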
A word on the LC50: it is the concentration lethal to half of the exposed cells or organisms. As to `C[C@H](NC1=CC(=O)C=C(C(C)(C)C)C1=O)C(=O)O`, the LC50 is reported as 393.8 ppm.
On to `CC(C)C[C@H](NC1=CC(=O)C=C(C(C)(C)C)C1=O)C(=O)O`, for which the LC50 was determined as 104.8 ppm.

Test system in another series: not listed separately
The series is described as follows: Cytotoxicity against human Fem-X cells assessed as cell survival after 72 hrs by MTT assay. The class given is functional, cell-based.
Conditions: not given
An outline of the steps:
as §2
Regarding `C[C@H](NC1=CC(=O)C=C(C(C)(C)C)C1=O)C(=O)O`, the IC50 is 20.1 µM.
Same read-out and setting: as for `CC(C)C[C@H](NC1=CC(=O)C=C(C(C)(C)C)C1=O)C(=O)O`, the figure is 39.4 µM.

The test system of the next series is MDA-MB-453. As to the kind of experiment: Cytotoxicity against human MDA-MB-453 cells assessed as cell survival after 72 hrs by MTT assay. Type of series: functional, cell-based. Conditions: MDA-MB-453, 72 h. An outline of the steps: as §2
Take `C[C@H](NC1=CC(=O)C=C(C(C)(C)C)C1=O)C(=O)O`: the IC50 worked out at 112 µM.
With `CC(C)C[C@H](NC1=CC(=O)C=C(C(C)(C)C)C1=O)C(=O)O`, the IC50 stood at 84.9 µM.

Another series concerns Candida albicans. The series is described as follows: Antifungal activity against Candida albicans ATCC 10231 after 24 hrs by microbroth double dilution method. Type of series: functional. Conditions: ATCC 10231, 24 h.
In the case of `C[C@H](NC1=CC(=O)C=C(C(C)(C)C)C1=O)C(=O)O`, the MIC amounted to 626 µM (≈ 157 µg/mL).
In turn, `CC(C)C[C@H](NC1=CC(=O)C=C(C(C)(C)C)C1=O)C(=O)O` displayed an MIC of 536 µM (≈ 157 µg/mL).
